Sampled rows, rich in hits. Any-hit rate of the full collection: about 3.3%.
ABHD4 inh: inhibits mouse alpha/beta hydrolase domain 4. 370,000 tested, 0.54% active. purified mABHD4, FP-Rh probe fluorescence polarization. inhibition, % at 8.92 µM. AID 720543. Q8VD66;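 active means inhibition exceeding the mean over every tested compound plus 3 SD, cut at about 30% in these data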
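Material: mouse ABHD4 enzyme, wild type; Benchmarks: S159A mutant high control, sample median low control; Buffer or medium: HEPES pH 7.0, NaCl, Pluronic buffer; Signal: fluorescence polarization; Read-out: percent inhibition of probe binding, normalized to plate controls; Timing: pre-incubation 45 min, probe exposure 60 min, at 25 °C; Dosing: 8.92 µM, single dose.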
HTRA1 inh: HTRA1 (human) protease inhibition; recombinant HTRA1, FP-rhodamine activity-based probe, fluorescence polarization; inhibition, % at 5.96 µM; 340,000 tested, 0.5% active; AID 504803; in the data active means inhibition above about 36%
PRMT1 FP inh: PRMT1 (human) inhibition, primary screen; Q99873; recombinant PRMT1, activity-based probe fluorescence polarization; inhibition, % at 2.79 µM; 370,000 tested, 1.3% active;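 active means inhibition above about 21% made by adding two undisclosed values, limit read from the data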
SIAE inh: inhibitors of human sialic acid acetylesterase SIAE; Q9HAT2; SIAE FP-Rh probe binding, fluorescence polarization; inhibition, % at 9.66 µM; 370,000 tested, 0.69% active;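 active means inhibition above a cutoff: mean of compounds within the control limits plus 3 SD of those, cut at about 17% in these data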
Target sequence (Q9HAT2 whole entry, looked up): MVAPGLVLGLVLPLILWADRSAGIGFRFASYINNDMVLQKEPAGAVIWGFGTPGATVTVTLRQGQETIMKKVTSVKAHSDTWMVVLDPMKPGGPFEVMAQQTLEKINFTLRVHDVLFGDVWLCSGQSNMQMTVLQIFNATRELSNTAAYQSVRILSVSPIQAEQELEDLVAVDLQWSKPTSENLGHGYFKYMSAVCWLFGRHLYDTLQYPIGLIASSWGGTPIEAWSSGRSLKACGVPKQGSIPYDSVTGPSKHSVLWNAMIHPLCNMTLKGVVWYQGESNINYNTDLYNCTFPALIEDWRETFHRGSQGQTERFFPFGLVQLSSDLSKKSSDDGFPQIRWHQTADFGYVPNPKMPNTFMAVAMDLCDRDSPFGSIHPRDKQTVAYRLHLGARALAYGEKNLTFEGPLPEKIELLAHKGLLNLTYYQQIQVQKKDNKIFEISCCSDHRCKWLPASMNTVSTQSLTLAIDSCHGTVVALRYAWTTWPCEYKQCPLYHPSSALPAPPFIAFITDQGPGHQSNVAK
rCAG binder: r(CAG) repeat RNA binding; TO-PRO-1 dye displacement fluorescence; inhibition, % at 3 µM; 370,000 tested, 1.3% active;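 active means inhibition above the plate cutoff, the mean of all test compounds on that plate plus 3 SD, cut at about 35% in these data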;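 further: higher means more dye released from RNA so lower well fluorescence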
PRMT1 confirm: PRMT1 (human) inhibition, FP confirmation; shares compounds with PRMT1 FP inh; inhibition, % at 2.79 µM; AID 687036; recombinant His-PRMT1, activity-based probe fluorescence polarization; 3,300 tested, 42% active;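 active means mean inhibition across replicates above the hit cutoff derived for the earlier primary screen, cut at about 22% in these data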
Each line names hits and unclear results; the compound was inactive in the other large screens (follow-up assays come after a bar, where shown).

CCOc1ccc(C2Nc3cccc4cccc(c34)N2)cc1OC	none
COc1cc(OC)cc(C(=O)NCC(=O)N2CCN(c3ccc(O)cc3)CC2)c1	PRMT1 FP inh 25.2 | PRMT1 confirm inactive
CC1=C(C)CS(=O)N(S(=O)(=O)c2ccc(Cl)cc2)C1 (stereo not drawn)	PRMT1 FP inh 34 | PRMT1 confirm 43
Cn1c(=O)c(=O)n(C)c2cc(N3CCOCC3)c(NS(=O)(=O)c3ccc([N+](=O)[O-])cc3)cc21	PRMT1 FP inh 25 | PRMT1 confirm inactive
CCCCOCCCNC(=O)C[C@H]1C[C@@]2(C(=O)OC)C(=C[C@H](COCc3ccccc3)O[C@@H]2C)N(Cc2ccc(Cl)cc2Cl)C1=O	none (no result: HTRA1 inh)
Cc1ccc(/C=C2/NC(=O)N(Cc3ccc(Br)cc3)C2=O)o1	PRMT1 FP inh 79.9 | PRMT1 confirm inactive
O=C(NC(=S)N1CCCCC1CO)c1cccs1 (stereo not drawn)	PRMT1 FP inh 33 | PRMT1 confirm inactive
O=C(O)Cn1cc(C(=S)N2CCCCC2)c2ccccc21	PRMT1 FP inh 25 | PRMT1 confirm inactive
O=S(=O)([O-])CCC[n+]1c(SCCCS(=O)(=O)O)sc2ccc(Cl)cc21	PRMT1 FP inh 71 | PRMT1 confirm 75
CCOc1ccc2nc(Cl)c(C3CC(c4ccco4)=NN3S(=O)(=O)c3ccccc3)cc2c1 (stereo not drawn)	PRMT1 FP inh 31.7 | PRMT1 confirm inactive
Cc1c(C2Nc3ccccc3C2C)[nH]c2ccccc12 (stereo not drawn)	none (no result: HTRA1 inh)
CCCCOc1ccc(N2C(=O)CC(NCCc3ccc(S(N)(=O)=O)cc3)C2=O)cc1 (stereo not drawn)	PRMT1 FP inh 40 | PRMT1 confirm inactive
C(=C\c1ccccc1)/CN1CCN(C(c2ccnc3ccccc23)c2nnnn2C2CCCC2)CC1 (stereo not drawn)	none (no result: HTRA1 inh)
O=C(NCCN1C(=O)C2C3C=CC(C3)C2C1=O)c1cc(Cl)cc(Cl)c1 (stereo not drawn)	none (no result: HTRA1 inh)
CC(=O)Nc1sc2c(c1-c1nc3ccccc3s1)CNC2	PRMT1 FP inh 26.5 (no result: HTRA1 inh, rCAG binder) | PRMT1 confirm inactive
CC(C)C1=Nc2cccc3cccc(c23)N1	none
O=C1C=C(C2CCCCC2)C(=O)c2ccccc21	PRMT1 FP inh 31 | PRMT1 confirm inactive
c1ccc2c(-c3csc(-c4ccncc4)n3)c[nH]c2c1	none
Cc1ccc(S(=O)(=O)NCCCNS(=O)(=O)c2ccc(C)cc2)cc1	none
CCc1ccc(-c2csc3[n+]2CCN3C(C)=O)cc1	PRMT1 FP inh 71.6 | PRMT1 confirm 46.1
O=c1c2cccnc2[nH]c(=S)n1Cc1ccccc1	none
CN1CCc2c(sc(/N=C/c3ccco3)c2C(N)=O)C1	PRMT1 FP inh 25.3 | PRMT1 confirm inactive
CC1(C(=O)NS(=O)(=O)c2cccc(F)c2)CCN1C(=O)Cc1ccccc1Cl (stereo not drawn)	none (no result: HTRA1 inh)
O=C(Nc1ccc(Cl)cc1)Nc1cc(S(=O)(=O)N2CCOCC2)ccc1N1CCCC1	none
CC(=O)c1cc(-c2ccc([N+](=O)[O-])cc2)c(=O)n2c1CCC2	none (no result: HTRA1 inh)
Cn1ncc2c(=S)nc(Cl)[nH]c21	PRMT1 FP inh 31 | PRMT1 confirm inactive
c1ccc2c(C3=NNC(=NC4CC4)SC3)c[nH]c2c1	PRMT1 FP inh 37.9 | PRMT1 confirm inactive
CCC1(CC)Cc2ccccc2C(CC(=O)N2CCOCC2)=N1	PRMT1 FP inh 35 | PRMT1 confirm 31
Cc1ccc2c(c1)N(CCCC(=O)NCc1ccc(F)cc1)C(=O)CO2	none (no result: HTRA1 inh)
CCC(NC(C)C)C(O)c1ccc(O)c(O)c1 (stereo not drawn)	none
CC(C)CNc1ncnc2c1ncn2[C@H]1CN(Cc2ccc(F)cc2)C[C@@H](CO)O1	none (no result: HTRA1 inh)
CN1CCc2nc(SCC(=O)Nc3ccc(OC(F)(F)F)cc3)c(C#N)c(-c3cccs3)c2C1	PRMT1 FP inh 40.4 | PRMT1 confirm 40.7
CC(C)n1cc(/C=C/c2cc[n+](C)cc2)c2ccccc21	PRMT1 FP inh 31 | PRMT1 confirm inactive
O=C(CCN1CCc2ccccc2CC1)c1ccc2c(c1)OCCO2	PRMT1 FP inh 40 | PRMT1 confirm 29
Cc1cccc(C)c1NC(=O)/C(=C/c1ccco1)c1ccccc1	PRMT1 FP inh 26 | PRMT1 confirm inactive
Cc1ccccc1N1CCN(C(=O)CCn2nnc3ccccc32)CC1	none (no result: HTRA1 inh)
CCCNC(=O)NS(=O)(=O)c1ccc(Cl)cc1	none
O=C1C2C3C=CC(O3)C2C(=O)N1Cc1ccncc1 (stereo not drawn)	PRMT1 FP inh 43 | PRMT1 confirm inactive
CC(=O)c1ccc(-n2c(CCC(=O)O)ccc2-c2cccs2)cc1	PRMT1 FP inh 62.8 | PRMT1 confirm inactive
COc1ccc(OCCn2cc(/C(N)=N/O)c3ccccc32)cc1	none
COc1ccc(CCN(/C=C2\Sc3ccccc3C2=O)C(C)=O)cc1OC	PRMT1 FP inh 67 (no result: HTRA1 inh) | PRMT1 confirm 45
COC(=O)c1cccc(-n2c(CCC(=O)O)ccc2-c2cccs2)c1	PRMT1 FP inh 39.9 | PRMT1 confirm inactive
c1csc(-c2nc3ccccc3s2)c1	PRMT1 FP inh 33 | PRMT1 confirm 34
O=C1CC(Sc2ccc(Cl)cc2)C(=O)N1c1ccc2c(c1)OCCO2 (stereo not drawn)	PRMT1 FP inh 55 | PRMT1 confirm 45
Cc1ccc(C2CC2c2n[nH]c(=S)n2-c2cccc(C)c2)cc1 (stereo not drawn)	PRMT1 FP inh 26 | PRMT1 confirm inactive
NS(=O)(=O)c1ccc(CCNC(=O)c2cc(-c3ccccc3)nc3ccccc23)cc1	none
Cc1cccc(C)c1OCc1cc(C(=O)N2CCNC(=O)C2)no1	none
Cc1cccc(-n2c(C)n[nH]c2=S)c1	none
NC(=O)c1nc[nH]c1C(=O)Nc1cccc(NC(=O)c2cccc(C(F)(F)F)c2)c1	none
C1CSC2(N1)C1CC3CC(C1)CC2C3 (stereo not drawn)	PRMT1 FP inh 51 | PRMT1 confirm 35
CCCCCCNC(=O)c1cc(-c2ccco2)nc2ccccc12	PRMT1 FP inh 42.2 | PRMT1 confirm inactive
Brc1cccc(CN2CCN(c3ncc(Cc4ccccc4)cn3)CC2)n1	none (no result: HTRA1 inh)
Cc1ccc(C)c(OCC(=O)NC(Cc2c[nH]c3ccccc23)C(=O)O)c1 (stereo not drawn)	none
O=C1CC(c2ccc(O)c(O)c2)Oc2cc(O)cc(O)c21 (stereo not drawn)	none
CCCCCn1c(NC(=O)c2ccco2)c(S(=O)(=O)c2ccc(C)cc2)c2nc3ccccc3nc21	none
COc1cc2c(-c3ccc4[nH]ccc4c3)c(-c3ccc(C#N)cc3)oc(=O)c2cc1OC	none

Screens: PubChem, The Scripps Research Institute Molecular Screening Center
